Results: ChEMBL document CHEMBL1125686, “(Benzoylphenyl)piperidines: a new class of immunomodulators” (1991)

What follows are compounds tested on Mus musculus (assay: […] induction of Thyl+ antigen expression on murine bone marrow cells (Fraction A).(Control group)).
Type: functional
In short: (§1)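 Bone marrow from female C57 BL/6 mice, 5–8 weeks old, separated on a discontinuous BSA gradient. Fraction A (lowest density) and fraction B (next lowest) resuspended at 10⁶ cells/mL in HBSS with 5% BSA. Cells incubated 24 h with one compound concentration, then stained directly with FITC anti-Thy1 and counted by epifluorescence microscopy. % Thy1⁺ cells recorded for treated and control cultures.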
Compound “H-CSDAAVDVSSEITVKDLKEKKEVVEEAE-OH [THYMOSIN]” has a Differentiation of 10.8%.

The compounds below were run on Mus musculus (assay: […] induction of Thyl+ antigen expression on murine bone marrow cells at the concentration of 2.6 uM(Fraction A).(Control group)).
Type: functional
In short: as §1
Compound `CC1CCCN(c2ccc(N)cc2C(=O)c2ccc(Cl)cc2)C1` (configuration not stated) has a Differentiation of 5%.

Organism: Mus musculus
Assay: Proliferation induced by the mitogen alone-PWM (control blastogenesis), in Mice cells at a dose of 20 ug/mL
Type: functional
In short: (§2)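 Splenocytes from female DBA/2 mice, 6–9 weeks old; red cells lysed with cold 0.17 M NH₄Cl. Cells plated at 5 × 10⁶ cells/mL in RPMI 1640 with 5% FCS, with compound (5–80 μg/mL range) and Con A, PWM or PHA at a batch-optimized concentration. Cultured 72 h at 37 °C, 5% CO₂, with [³H]thymidine for the final 24 h, read by scintillation. Triplicate wells; mean ± SD of three cultures.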
In the case of `Cc1cc(C(=O)c2cc(N)ccc2N2CCC(C)CC2)cc(C)c1C`, the Proliferative response is reported as 84.5. With `CC1CCN(c2ccc(N)cc2C(=O)c2ccccc2Cl)CC1` the Proliferative response was 80.

Organism: Mus musculus
Assay: Proliferation induced by the mitogen alone-PHA (control blastogenesis), in Mice cells at a dose of 5 ug/mL
Type: functional
Design: unit not given here
In short: as §2
For `CC1CCN(c2ccc(N)cc2C(=O)c2ccc(Br)cc2)CC1`, the Proliferative response was 7.

Each compound was assayed on Mus musculus (assay: […] induction of Thyl+ antigen expression on murine bone marrow cells (Fraction B).(Treated)).
Type: functional
In short: as §1
Compound “H-CSDAAVDVSSEITVKDLKEKKEVVEEAE-OH [THYMOSIN]” has a Differentiation of 9.4%.

Each compound was assayed on Mus musculus (assay: […] induction of Thyl+ antigen expression on murine bone marrow cells at the concentration of 2.6 uM(Fraction B).(Control group)).
Type: functional
In short: as §1
Compound `CC1CCCN(c2ccc(N)cc2C(=O)c2ccc(Cl)cc2)C1` (configuration not stated) has a Differentiation of 3.8%.

Organism: Mus musculus
Assay: Maximal proliferation induced by the test compound in the presence of the mitogen-PHA ( stimulated blastogenesis) in Mice cells at a dose of 7.5 ug/mL
Type: functional
In short: as §2
Compound `CC1CCN(c2ccc(Cl)cc2C(=O)c2ccc(Cl)cc2)CC1` has a Proliferative response of 8.2. `CC1CCN(c2ccccc2C(=O)c2ccc(Cl)cc2)CC1` showed a Proliferative response of 15.5.

Each compound was assayed on Mus musculus (assay: […] induction of Thyl+ antigen expression on murine bone marrow cells at the concentration of 2.6 uM(Fraction B).(treated)).
Type: functional
In short: as §1
Compound `CC1CCCN(c2ccc(N)cc2C(=O)c2ccc(Cl)cc2)C1` (configuration not stated) has a Differentiation of 5%.

Organism: Mus musculus
Assay: Maximal proliferation induced in the presence of the mitogen-PWM ( stimulated blastogenesis) in Mice cells at a dose of 80 ug/mL
Type: functional
Design: unit not given here
In short: as §2
Work on `COc1ccc(C(=O)c2cc(N)ccc2N2CCC(C)CC2)cc1OC` yielded a Proliferative response of 48.8. `CC1CCCN(c2ccc(N)cc2C(=O)c2ccc(Cl)cc2)C1` (configuration not stated) showed a Proliferative response of 45. `CC1CCN(c2ccc(N)cc2C(=O)c2ccc(Cl)c(Cl)c2)CC1` was tested, and the Proliferative response was 64.4. `CC1CCN(c2ccc(N)cc2C(=O)c2ccc(F)cc2)CC1` gave a Proliferative response of 69.9. In the case of `Cc1ccc(C(=O)c2cc(N)ccc2N2CCC(C)CC2)c(C)c1`, the Proliferative response is reported as 61.5.

Organism: Mus musculus
Assay: Maximal proliferation induced in the presence of the mitogen-PHA ( stimulated blastogenesis) in Mice cells at a dose of 5 ug/mL
Type: functional
Design: unit not given here
In short: as §2
Compound `CC1CCN(c2ccc(N)cc2C(=O)c2ccc(Br)cc2)CC1` has a Proliferative response of 11.1.

The compounds below were run on Mus musculus (assay: […] induction of Thyl+ antigen expression on murine bone marrow cells at the concentration of 2.6 uM(Fraction A).(treated)).
Type: functional
In short: as §1
`CC1CCCN(c2ccc(N)cc2C(=O)c2ccc(Cl)cc2)C1` (configuration not stated) was tested, and the Differentiation was 6.7%.

Organism: Mus musculus
Assay: Proliferation induced by the mitogen alone-PWM (control blastogenesis), in Mice cells at a dose of 40 ug/mL
Type: functional
Design: unit not given here
In short: (§3)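 Splenocytes from female DBA/2 mice aged 6–9 weeks, red cells lysed with cold 0.17 M NH4Cl, cultured at 5 × 10⁶ cells/mL in RPMI 1640 with 5% FCS. Pokeweed mitogen added at a batch-adjusted optimal level, 72 h at 37 °C, 5% CO2. [³H]thymidine pulse for the final 24 h, then scintillation counting. Triplicates; mean ± SD of three cultures.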
Compound `Cc1ccc(C(=O)c2cc(N)ccc2N2CCC(C)CC2)cc1` has a Proliferative response of 53.8. Compound `CC1CCN(c2ccc(N)cc2C(=O)c2ccccc2)CC1` has a Proliferative response of 48.9. In the case of `CC1CCN(c2ccc(N)cc2C(=O)c2ccc(Br)cc2)CC1`, the Proliferative response is reported as 40.5. Work on `CC1CCN(c2ccc([N+](=O)[O-])cc2C(=O)c2ccc(Cl)cc2)CC1` yielded a Proliferative response of 59.9.

Organism: Mus musculus
Assay: Proliferation induced by the mitogen alone-PHA (control blastogenesis), in Mice cells at a dose of 7.5 ug/mL
Type: functional
In short: as §2
Compound `CC1CCN(c2ccc(Cl)cc2C(=O)c2ccc(Cl)cc2)CC1` has a Proliferative response of 14.6. `CC1CCN(c2ccccc2C(=O)c2ccc(Cl)cc2)CC1` showed a Proliferative response of 17.4.

Organism: Mus musculus
Assay: Proliferation induced by the mitogen alone-PWM (control blastogenesis), in Mice cells at a dose of 80 ug/mL
Type: functional
Design: unit not given here
In short: as §3
With `COc1ccc(C(=O)c2cc(N)ccc2N2CCC(C)CC2)cc1OC` the Proliferative response was 44.9. For `CC1CCCN(c2ccc(N)cc2C(=O)c2ccc(Cl)cc2)C1` (configuration not stated), the Proliferative response was 41.3. For `CC1CCN(c2ccc(N)cc2C(=O)c2ccc(Cl)c(Cl)c2)CC1`, the Proliferative response was 48.4. For `CC1CCN(c2ccc(N)cc2C(=O)c2ccc(F)cc2)CC1`, the Proliferative response was 72.2. `Cc1ccc(C(=O)c2cc(N)ccc2N2CCC(C)CC2)c(C)c1` gave a Proliferative response of 68.8.

What follows are compounds tested on Mus musculus (assay: Proliferation induced by the mitogen alone-Concanavalin A (control blastogenesis), in mice cells dosed at 5 ug/mL).
Type: functional
Design: unit not given here
In short: as §2
Compound `COc1ccc(C(=O)c2cc(N)ccc2N2CCC(C)CC2)cc1OC` has a Proliferative response of 137.4. For `CC1CCCN(c2ccc(N)cc2C(=O)c2ccc(Cl)cc2)C1` (configuration not stated), the Proliferative response was 124.4. `Cc1cc(C(=O)c2cc(N)ccc2N2CCC(C)CC2)cc(C)c1C` gave a Proliferative response of 152.6. In the case of `CC1CCN(c2ccc(Cl)cc2C(=O)c2ccc(Cl)cc2)CC1`, the Proliferative response is reported as 55.6. `CC1CCN(c2ccccc2C(=O)c2ccc(Cl)cc2)CC1` gave a Proliferative response of 92.7. For `CC1CCN(c2ccc(N)cc2C(=O)c2ccc(Cl)c(Cl)c2)CC1`, the Proliferative response was 136.6. `Cc1ccc(C(=O)c2cc(N)ccc2N2CCC(C)CC2)cc1` was tested, and the Proliferative response was 179.7. In the case of `CC1CCN(c2ccc(N)cc2C(=O)c2ccccc2)CC1`, the Proliferative response is reported as 188.1. Compound `CC1CCN(c2ccc(N)cc2C(=O)c2ccc(F)cc2)CC1` has a Proliferative response of 268.2. `Cc1ccc(C(=O)c2cc(N)ccc2N2CCC(C)CC2)c(C)c1` showed a Proliferative response of 279.6. Work on `CC1CCN(c2ccc(N)cc2C(=O)c2ccc(Br)cc2)CC1` yielded a Proliferative response of 118.7. `CC1CCN(c2ccc(N)cc2C(=O)c2ccccc2Cl)CC1` showed a Proliferative response of 150. For `CC1CCN(c2ccc([N+](=O)[O-])cc2C(=O)c2ccc(Cl)cc2)CC1`, the Proliferative response was 160.9.

Each compound was assayed on Mus musculus (assay: […] induction of Thyl+ antigen expression on murine bone marrow cells (Fraction A).(Treated)).
Type: functional
In short: as §1
“H-CSDAAVDVSSEITVKDLKEKKEVVEEAE-OH [THYMOSIN]” showed a Differentiation of 21.9%.

The compounds below were run on Mus musculus (assay: […] induction of Thyl+ antigen expression on murine bone marrow cells (Fraction B).(Control group)).
Type: functional
In short: as §1
For “H-CSDAAVDVSSEITVKDLKEKKEVVEEAE-OH [THYMOSIN]”, the Differentiation was 6.3%.

Organism: Mus musculus
Assay: Maximal proliferation induced by the test compound in the presence of the mitogen-PWM ( stimulated blastogenesis) in Mice cells at a dose of 20 ug/mL
Type: functional
In short: as §2
`Cc1cc(C(=O)c2cc(N)ccc2N2CCC(C)CC2)cc(C)c1C` showed a Proliferative response of 77.1. `CC1CCN(c2ccc(N)cc2C(=O)c2ccccc2Cl)CC1` showed a Proliferative response of 85.8.

Each compound was assayed on Mus musculus (assay: Maximal proliferation induced in the presence of the mitogen-Concanavalin A (stimulated blastogenesis) in mice cells dosed at 5 ug/mL).
Type: functional
Design: unit not given here
In short: as §2
`COc1ccc(C(=O)c2cc(N)ccc2N2CCC(C)CC2)cc1OC` gave a Proliferative response of 158.4. With `CC1CCCN(c2ccc(N)cc2C(=O)c2ccc(Cl)cc2)C1` (configuration not stated) the Proliferative response was 141.6. Compound `Cc1cc(C(=O)c2cc(N)ccc2N2CCC(C)CC2)cc(C)c1C` has a Proliferative response of 206. Work on `CC1CCN(c2ccc(Cl)cc2C(=O)c2ccc(Cl)cc2)CC1` yielded a Proliferative response of 68.7. Compound `CC1CCN(c2ccccc2C(=O)c2ccc(Cl)cc2)CC1` has a Proliferative response of 62.7. `CC1CCN(c2ccc(N)cc2C(=O)c2ccc(Cl)c(Cl)c2)CC1` gave a Proliferative response of 151.5. Work on `Cc1ccc(C(=O)c2cc(N)ccc2N2CCC(C)CC2)cc1` yielded a Proliferative response of 283.2. With `CC1CCN(c2ccc(N)cc2C(=O)c2ccccc2)CC1` the Proliferative response was 167. In the case of `CC1CCN(c2ccc(N)cc2C(=O)c2ccc(F)cc2)CC1`, the Proliferative response is reported as 165.6. `Cc1ccc(C(=O)c2cc(N)ccc2N2CCC(C)CC2)c(C)c1` showed a Proliferative response of 250. With `CC1CCN(c2ccc(N)cc2C(=O)c2ccc(Br)cc2)CC1` the Proliferative response was 123.4. In the case of `CC1CCN(c2ccc(N)cc2C(=O)c2ccccc2Cl)CC1`, the Proliferative response is reported as 165.5. `CC1CCN(c2ccc([N+](=O)[O-])cc2C(=O)c2ccc(Cl)cc2)CC1` showed a Proliferative response of 93.7.

Organism: Mus musculus
Assay: Maximal proliferation induced in the presence of the mitogen-PWM ( stimulated blastogenesis) in Mice cells at a dose of 40 ug/mL
Type: functional
Design: unit not given here
In short: as §2
`Cc1ccc(C(=O)c2cc(N)ccc2N2CCC(C)CC2)cc1` was tested, and the Proliferative response was 48.9. `CC1CCN(c2ccc(N)cc2C(=O)c2ccccc2)CC1` showed a Proliferative response of 55.7. In the case of `CC1CCN(c2ccc(N)cc2C(=O)c2ccc(Br)cc2)CC1`, the Proliferative response is reported as 56.4. Compound `CC1CCN(c2ccc([N+](=O)[O-])cc2C(=O)c2ccc(Cl)cc2)CC1` has a Proliferative response of 42.7.
